Experimental data: ChEMBL document CHEMBL1152488, “Synthesis and evaluation of pyrido[1,2-a]pyrimidines as inhibitors of nitric oxide synthases” (Eur J Med Chem, 2009)

Assays:
[1] = target: T1, Nitric oxide synthase, inducible (Mus musculus) (UniProt P29477); test: Inhibition of iNOS in LPS and IFN-gamma-stimulated mouse RAW264.7 cells assessed as inhibition of nitrite accumulation at 100 uM after 15 hrs by Griess assay; assay type: cell-based
T1 sequence (whole entry): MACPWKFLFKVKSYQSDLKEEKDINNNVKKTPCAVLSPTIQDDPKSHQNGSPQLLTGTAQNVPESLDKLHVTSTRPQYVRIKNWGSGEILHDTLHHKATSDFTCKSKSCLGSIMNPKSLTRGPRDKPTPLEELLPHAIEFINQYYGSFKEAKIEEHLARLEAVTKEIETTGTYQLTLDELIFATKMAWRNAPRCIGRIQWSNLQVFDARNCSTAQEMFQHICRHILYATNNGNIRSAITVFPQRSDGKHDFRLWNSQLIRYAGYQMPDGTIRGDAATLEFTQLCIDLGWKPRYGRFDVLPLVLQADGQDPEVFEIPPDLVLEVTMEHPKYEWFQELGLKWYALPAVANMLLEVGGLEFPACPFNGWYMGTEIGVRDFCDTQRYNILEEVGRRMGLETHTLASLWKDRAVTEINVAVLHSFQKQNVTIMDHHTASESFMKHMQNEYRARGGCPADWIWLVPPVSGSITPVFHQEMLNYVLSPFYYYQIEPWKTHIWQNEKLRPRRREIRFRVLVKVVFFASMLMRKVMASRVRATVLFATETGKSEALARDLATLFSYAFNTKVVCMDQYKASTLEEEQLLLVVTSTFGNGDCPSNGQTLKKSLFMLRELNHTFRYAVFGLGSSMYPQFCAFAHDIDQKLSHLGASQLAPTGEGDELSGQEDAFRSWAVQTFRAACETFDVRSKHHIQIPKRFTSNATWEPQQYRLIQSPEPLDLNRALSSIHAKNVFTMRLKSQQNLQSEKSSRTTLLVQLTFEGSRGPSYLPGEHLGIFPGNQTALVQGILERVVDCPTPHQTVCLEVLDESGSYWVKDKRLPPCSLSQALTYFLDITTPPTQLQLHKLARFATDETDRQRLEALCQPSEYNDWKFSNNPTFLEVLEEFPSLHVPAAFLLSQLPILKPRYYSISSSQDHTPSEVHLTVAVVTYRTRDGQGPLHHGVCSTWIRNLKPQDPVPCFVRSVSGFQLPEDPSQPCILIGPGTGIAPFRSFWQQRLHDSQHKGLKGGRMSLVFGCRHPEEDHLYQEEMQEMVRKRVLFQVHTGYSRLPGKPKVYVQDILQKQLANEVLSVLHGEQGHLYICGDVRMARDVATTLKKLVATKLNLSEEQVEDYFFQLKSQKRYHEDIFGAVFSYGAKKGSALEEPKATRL
In short: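 RAW 264.7 macrophages seeded at 100,000 cells/well in RPMI 1640 with 5% FCS and grown 24 h. Stimulated with 40 U/ml γ-IFN and 50 ng/ml LPS, with compound at 100 µM in 1% DMSO, for 15 h at 37 °C. Supernatant nitrite measured with Griess reagent at 550 nm against an NaNO2 calibration; 6–8 determinations.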

[2] = Lipophilicity, log D at pH 7.4 by HPLC method; conditions: buffer
[3] = target: Nitric oxide synthase, inducible (Homo sapiens) (UniProt P35228); test: Inhibition of human iNOS expressed in insect Sf9 cells assessed as residual activity at 100 uM by Griess assay relative to control
Sequence of Nitric oxide synthase, inducible (Homo sapiens) (P35228 whole entry): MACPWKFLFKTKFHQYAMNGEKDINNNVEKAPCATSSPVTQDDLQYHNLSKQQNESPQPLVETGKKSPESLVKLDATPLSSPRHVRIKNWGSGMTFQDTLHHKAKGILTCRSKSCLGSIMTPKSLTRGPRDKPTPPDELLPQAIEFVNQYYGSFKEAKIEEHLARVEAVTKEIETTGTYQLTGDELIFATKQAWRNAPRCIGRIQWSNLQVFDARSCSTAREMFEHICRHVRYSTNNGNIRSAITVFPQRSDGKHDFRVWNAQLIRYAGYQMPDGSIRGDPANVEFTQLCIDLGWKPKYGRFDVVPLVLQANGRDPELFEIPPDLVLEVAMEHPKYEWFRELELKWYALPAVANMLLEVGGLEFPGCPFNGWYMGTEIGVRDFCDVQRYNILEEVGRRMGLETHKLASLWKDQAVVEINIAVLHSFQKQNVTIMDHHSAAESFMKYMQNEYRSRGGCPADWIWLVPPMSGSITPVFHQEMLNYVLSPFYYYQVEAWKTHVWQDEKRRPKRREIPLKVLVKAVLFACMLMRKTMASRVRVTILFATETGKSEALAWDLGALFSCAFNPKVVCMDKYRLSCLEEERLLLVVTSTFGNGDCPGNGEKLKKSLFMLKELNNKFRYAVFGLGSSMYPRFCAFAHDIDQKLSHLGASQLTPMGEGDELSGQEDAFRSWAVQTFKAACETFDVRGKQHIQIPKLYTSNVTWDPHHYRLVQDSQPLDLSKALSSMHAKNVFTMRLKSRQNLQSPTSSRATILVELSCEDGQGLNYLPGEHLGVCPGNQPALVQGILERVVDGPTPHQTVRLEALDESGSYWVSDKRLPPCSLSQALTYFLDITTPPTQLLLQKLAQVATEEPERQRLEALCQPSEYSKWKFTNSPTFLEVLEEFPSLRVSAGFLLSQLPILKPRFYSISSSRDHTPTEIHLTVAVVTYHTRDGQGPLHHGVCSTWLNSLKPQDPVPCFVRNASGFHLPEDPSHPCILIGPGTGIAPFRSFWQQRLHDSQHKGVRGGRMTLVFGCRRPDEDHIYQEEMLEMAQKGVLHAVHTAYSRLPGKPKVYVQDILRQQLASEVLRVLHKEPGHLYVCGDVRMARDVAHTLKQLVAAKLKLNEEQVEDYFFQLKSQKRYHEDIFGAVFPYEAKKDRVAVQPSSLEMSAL
In short: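 Human iNOS made in Sf9 cells, incubated at 37 °C for 20 min in 50 mM triethanolamine pH 7.5 with 1 mM Mg2+, FAD/FMN 5 µM each, 0.5 mM NADPH, 10 µM H4B, CaM and 1 mM L-arginine. Compound 100 µM final. NADPH cleared with lactate dehydrogenase/pyruvate before Griess reaction (543 nm). Residual activity relative to 1% DMSO control; mean of 5 experiments.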

[4] = target: T2, Nitric oxide synthase 3 (Homo sapiens) (UniProt P29474); test: Inhibition of human eNOS assessed as residual activity at 100 uM by Griess assay relative to control
T2 sequence (whole entry): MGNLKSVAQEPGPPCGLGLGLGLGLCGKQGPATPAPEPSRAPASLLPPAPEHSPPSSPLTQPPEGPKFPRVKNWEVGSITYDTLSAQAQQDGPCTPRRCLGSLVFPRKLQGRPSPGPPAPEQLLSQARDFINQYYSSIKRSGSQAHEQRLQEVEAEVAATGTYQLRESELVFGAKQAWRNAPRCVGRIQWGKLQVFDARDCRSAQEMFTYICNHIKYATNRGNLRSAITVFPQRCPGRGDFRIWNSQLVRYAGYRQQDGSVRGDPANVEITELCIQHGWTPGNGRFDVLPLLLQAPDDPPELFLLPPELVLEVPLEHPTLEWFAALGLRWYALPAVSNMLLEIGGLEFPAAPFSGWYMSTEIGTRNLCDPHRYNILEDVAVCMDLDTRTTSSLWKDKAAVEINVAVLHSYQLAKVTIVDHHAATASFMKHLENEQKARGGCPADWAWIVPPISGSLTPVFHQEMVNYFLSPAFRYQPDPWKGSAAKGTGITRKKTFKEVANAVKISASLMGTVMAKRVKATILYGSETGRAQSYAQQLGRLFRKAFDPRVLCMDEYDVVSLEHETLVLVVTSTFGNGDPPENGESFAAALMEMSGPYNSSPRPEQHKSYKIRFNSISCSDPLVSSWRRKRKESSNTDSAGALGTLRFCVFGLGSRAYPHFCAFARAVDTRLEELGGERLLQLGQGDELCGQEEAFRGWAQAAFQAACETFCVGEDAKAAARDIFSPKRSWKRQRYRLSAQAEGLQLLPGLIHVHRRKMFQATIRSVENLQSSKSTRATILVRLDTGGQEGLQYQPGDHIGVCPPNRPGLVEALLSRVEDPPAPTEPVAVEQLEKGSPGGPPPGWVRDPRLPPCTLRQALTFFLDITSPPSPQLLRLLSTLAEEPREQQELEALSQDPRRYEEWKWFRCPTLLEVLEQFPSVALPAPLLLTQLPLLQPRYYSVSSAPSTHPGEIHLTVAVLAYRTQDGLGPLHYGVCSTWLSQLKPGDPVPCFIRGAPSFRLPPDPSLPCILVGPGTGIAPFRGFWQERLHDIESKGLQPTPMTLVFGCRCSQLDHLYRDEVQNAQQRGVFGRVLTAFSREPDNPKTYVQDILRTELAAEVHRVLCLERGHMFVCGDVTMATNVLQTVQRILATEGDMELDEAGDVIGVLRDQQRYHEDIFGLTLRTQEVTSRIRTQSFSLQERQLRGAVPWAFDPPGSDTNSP
In short: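 Human eNOS expressed in Pichia pastoris. Incubated 20 min at 37 °C in triethanolamine pH 7.5 with 0.5 mM Ca2+, CaM, H4B 10 µM, FAD/FMN 5 µM, NADPH 0.5 mM, L-arginine 1 mM and compound at 100 µM final. Nitrite read by Griess (543 nm) after LDH/pyruvate NADPH removal; % of 1% DMSO control from 5 experiments.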

[5] = system: RAW264.7; test: Cytotoxicity against mouse RAW264.7 cells at 100 uM; assay type: cell-based; conditions: raw264.7, 100 µM
[6] = target: T3, Nitric oxide synthase 3 (Bos taurus) (UniProt P29473); test: Inhibition of bovine eNOS expressed in insect Sf9 cells assessed as residual activity at 100 uM by Griess assay relative to control
T3 sequence (whole entry): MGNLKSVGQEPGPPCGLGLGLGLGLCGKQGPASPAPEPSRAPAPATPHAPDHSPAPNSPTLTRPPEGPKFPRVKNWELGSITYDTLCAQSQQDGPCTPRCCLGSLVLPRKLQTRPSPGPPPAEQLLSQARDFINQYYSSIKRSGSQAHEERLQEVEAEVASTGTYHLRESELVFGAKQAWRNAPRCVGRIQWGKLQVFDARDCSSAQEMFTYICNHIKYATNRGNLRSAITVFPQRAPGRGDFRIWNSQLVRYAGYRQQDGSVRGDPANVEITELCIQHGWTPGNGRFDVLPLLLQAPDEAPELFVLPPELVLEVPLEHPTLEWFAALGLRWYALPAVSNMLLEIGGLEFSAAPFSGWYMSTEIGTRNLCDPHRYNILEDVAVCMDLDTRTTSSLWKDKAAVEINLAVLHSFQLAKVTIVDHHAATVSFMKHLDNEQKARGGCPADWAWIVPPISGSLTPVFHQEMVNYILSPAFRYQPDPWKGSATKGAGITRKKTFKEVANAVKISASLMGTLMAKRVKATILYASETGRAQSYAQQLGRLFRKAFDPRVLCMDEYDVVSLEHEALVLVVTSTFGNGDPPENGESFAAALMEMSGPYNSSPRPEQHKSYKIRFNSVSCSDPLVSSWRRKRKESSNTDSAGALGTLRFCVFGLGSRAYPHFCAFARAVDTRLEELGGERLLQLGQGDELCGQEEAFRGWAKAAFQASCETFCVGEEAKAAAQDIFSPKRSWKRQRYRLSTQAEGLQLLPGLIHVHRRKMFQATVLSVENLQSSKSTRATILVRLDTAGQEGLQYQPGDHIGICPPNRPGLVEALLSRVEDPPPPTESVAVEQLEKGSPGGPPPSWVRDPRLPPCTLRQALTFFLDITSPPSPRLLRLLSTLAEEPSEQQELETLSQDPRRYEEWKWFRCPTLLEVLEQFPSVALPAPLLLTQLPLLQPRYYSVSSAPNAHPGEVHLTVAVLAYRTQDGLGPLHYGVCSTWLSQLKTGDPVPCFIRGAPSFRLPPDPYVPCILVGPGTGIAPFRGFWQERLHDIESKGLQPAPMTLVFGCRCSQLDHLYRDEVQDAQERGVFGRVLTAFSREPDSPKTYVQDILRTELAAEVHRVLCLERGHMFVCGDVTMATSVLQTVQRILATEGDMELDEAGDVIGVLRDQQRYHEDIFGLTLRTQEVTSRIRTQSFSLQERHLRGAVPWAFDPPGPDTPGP
In short: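 Bovine eNOS from Sf9 cells. Reaction: triethanolamine buffer pH 7.5, 0.5 mM Ca2+, 10 µg/ml CaM, 10 µM H4B, FAD, FMN, 0.5 mM NADPH, 1 mM L-arginine, with 100 µM compound, 20 min at 37 °C. After NADPH removal by LDH/pyruvate, nitrite measured by Griess at 543 nm. Expressed as % residual activity versus 1% DMSO control, 5 experiments.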

[7] = target: Nitric oxide synthase 1 (Rattus norvegicus) (UniProt P29476); test: Inhibition of rat recombinant nNOS expressed in Saccharomyces cerevisiae assessed as conversion of [gamma-14C]L-arginine to [14C]L-citrulline at 100 uM by radioactive assay relative to control; design: scale not given: the % may be the effect or the level left
Sequence of Nitric oxide synthase 1 (Rattus norvegicus) (P29476 whole entry): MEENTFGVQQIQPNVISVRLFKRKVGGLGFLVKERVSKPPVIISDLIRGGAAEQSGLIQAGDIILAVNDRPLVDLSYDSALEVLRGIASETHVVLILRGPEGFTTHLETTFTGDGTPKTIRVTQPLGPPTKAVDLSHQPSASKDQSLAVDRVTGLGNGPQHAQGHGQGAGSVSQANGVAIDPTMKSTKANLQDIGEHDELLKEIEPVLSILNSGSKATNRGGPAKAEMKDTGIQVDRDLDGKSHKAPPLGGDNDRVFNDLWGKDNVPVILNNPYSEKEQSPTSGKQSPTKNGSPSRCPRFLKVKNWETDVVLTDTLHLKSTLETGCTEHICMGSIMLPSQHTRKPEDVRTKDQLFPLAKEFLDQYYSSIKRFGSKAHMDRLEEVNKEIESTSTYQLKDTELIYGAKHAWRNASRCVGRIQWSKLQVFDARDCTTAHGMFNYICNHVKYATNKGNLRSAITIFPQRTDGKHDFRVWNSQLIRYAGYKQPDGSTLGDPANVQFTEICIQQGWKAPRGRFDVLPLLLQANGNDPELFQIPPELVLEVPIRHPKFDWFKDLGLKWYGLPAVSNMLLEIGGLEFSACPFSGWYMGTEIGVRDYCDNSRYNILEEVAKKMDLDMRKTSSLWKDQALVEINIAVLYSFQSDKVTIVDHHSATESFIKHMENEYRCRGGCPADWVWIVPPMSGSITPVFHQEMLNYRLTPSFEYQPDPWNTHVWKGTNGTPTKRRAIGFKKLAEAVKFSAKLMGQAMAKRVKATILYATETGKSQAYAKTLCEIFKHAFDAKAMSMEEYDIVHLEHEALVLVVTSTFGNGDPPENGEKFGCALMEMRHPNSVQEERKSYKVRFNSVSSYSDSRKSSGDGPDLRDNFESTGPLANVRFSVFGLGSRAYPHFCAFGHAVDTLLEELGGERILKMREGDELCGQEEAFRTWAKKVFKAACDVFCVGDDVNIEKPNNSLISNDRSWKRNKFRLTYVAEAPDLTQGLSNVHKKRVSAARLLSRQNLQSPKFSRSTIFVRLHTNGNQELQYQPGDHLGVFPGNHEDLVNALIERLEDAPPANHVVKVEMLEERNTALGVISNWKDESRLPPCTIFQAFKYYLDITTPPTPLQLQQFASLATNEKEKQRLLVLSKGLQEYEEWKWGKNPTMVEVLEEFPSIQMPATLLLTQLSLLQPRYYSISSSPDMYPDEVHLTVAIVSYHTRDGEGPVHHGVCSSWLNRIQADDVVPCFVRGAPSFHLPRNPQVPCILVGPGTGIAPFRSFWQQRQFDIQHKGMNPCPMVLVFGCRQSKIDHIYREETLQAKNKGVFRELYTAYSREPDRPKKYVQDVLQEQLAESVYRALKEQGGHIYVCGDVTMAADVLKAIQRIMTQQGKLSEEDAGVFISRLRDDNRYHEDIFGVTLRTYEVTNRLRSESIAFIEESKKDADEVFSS
In short: (§1)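 Purified enzymes: rat nNOS from S. cerevisiae, murine iNOS and bovine eNOS from E. coli. Reaction 5 min at 37 °C in 50 mM Hepes pH 7.4 with DTT, 1 mM NADPH, H4B, FAD, FMN, [14C]L-arginine (2.5 µM L-arginine) and 100 µM compound in 1% DMSO. nNOS/eNOS also got 1 mM CaCl2 and CaM, which iNOS lacked. [14C]citrulline isolated on Dowex and counted by scintillation; % of DMSO control, n=3.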

[8] = target: T1, Nitric oxide synthase, inducible (Mus musculus); test: Inhibition of mouse recombinant iNOS expressed in Escherichia coli assessed as NADPH consumption at 100 uM after 2 mins by spectrophotometry
In short: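 Murine iNOS from E. coli (15–50 nM final) in 50 mM Hepes pH 7.4 with 5 mM DTT, 100 µM CaCl2, 200 µM NADPH, 10 µM H4B, 100 µM L-arginine and 100 µM compound. Cofactors and compound preincubated 2 min at 37 °C, enzyme added, and A340 followed for 3 min (ε 6.2 mM-1 cm-1). Given as % of 1% DMSO control NADPH oxidase rate.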

[9] = target: T3, Nitric oxide synthase 3 (Bos taurus); test: Inhibition of bovine recombinant eNOS expressed in Escherichia coli assessed as conversion of [gamma-14C]L-arginine to [14C]L-citrulline at 100 uM by radioactive assay relative to control; design: scale not given: the % may be the effect or the level left; in short: as §1
[10] = target: T1, Nitric oxide synthase, inducible (Mus musculus); test: Inhibition of mouse recombinant iNOS expressed in Escherichia coli assessed as conversion of [gamma-14C]L-arginine to [14C]L-citrulline at 100 uM by radioactive assay relative to control; design: scale not given: the % may be the effect or the level left; in short: as §1
[11] = target: T1, Nitric oxide synthase, inducible (Mus musculus); test: Inhibition of mouse iNOS expressed in insect Sf9 cells assessed as residual activity at 100 uM by Griess assay relative to control
In short: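 Murine iNOS produced in Sf9 insect cells. Buffer: 50 mM triethanolamine pH 7.5, 1 mM CHAPS, 10 mM 2-mercaptoethanol, 0.5 mM EDTA. Additions: 1 mM Mg2+, 5 µM FAD, 5 µM FMN, 0.5 mM NADPH, 10 µM H4B, 10 µg/ml CaM, 1 mM L-arginine. Compound at 100 µM final, 37 °C for 20 min. NADPH removed with LDH/pyruvate, then Griess read at 543 nm. Values are % of 1% DMSO control, 5 experiments.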

SMILES	inhibition [1] [%]	logD [2]	Activity [3] [%]	Activity [4] [%]	Activity [5]	Activity [6] [%]	Activity [7] [%]	Remaining NADPH oxidation rate (% of DMSO control) [8] [%]	Activity [9] [%]	Activity [10] [%]	Activity [11] [%]
CC1=CC=CC2=NCC(C(=O)c3ccc(-c4ccc(Br)cc4)cc3)CN12.[O-][Cl+3]([O-])([O-])O (stereo unspecified)	98	2.8	106	84	Non-toxic						
Cc1ccc(C(=O)C2CN=C3C=CC=CN3C2)cc1.[O-][Cl+3]([O-])([O-])O (stereo unspecified)	60				Non-toxic	94	92	91	100	100	86
COc1ccc(C(=O)C2CN=C3C(C)=CC=CN3C2)cc1OC (stereo unspecified)	67				Non-toxic	95	48	89	94	96	102
